OX1R antag-1: antagonists of human orexin 1 receptor (OX1R); Orexin/Hypocretin receptor type 1 (Homo sapiens), O43613; OX1R-expressing cells, FRET antagonist read-out; inhibition, % at 6.6 µM; 1.8% of 330,000 active; AID 485270, 2010; in the data active = inhibition mostly above about 38%, no sharp cut-off; inactive = mostly below about 40%;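 note: 0% = agonist challenge alone and 100% = reference antagonist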
Target sequence (O43613 whole entry, looked up): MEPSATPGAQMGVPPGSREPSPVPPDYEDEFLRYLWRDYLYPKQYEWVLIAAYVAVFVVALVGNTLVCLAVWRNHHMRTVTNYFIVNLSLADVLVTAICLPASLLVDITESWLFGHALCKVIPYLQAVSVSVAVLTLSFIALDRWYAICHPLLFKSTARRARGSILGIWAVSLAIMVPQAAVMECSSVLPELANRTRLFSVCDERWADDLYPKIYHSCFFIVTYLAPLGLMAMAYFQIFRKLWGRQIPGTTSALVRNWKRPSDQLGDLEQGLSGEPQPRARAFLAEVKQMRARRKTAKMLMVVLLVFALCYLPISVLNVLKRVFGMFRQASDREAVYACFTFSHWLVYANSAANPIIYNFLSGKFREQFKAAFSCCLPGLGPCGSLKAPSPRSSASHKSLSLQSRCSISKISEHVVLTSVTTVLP
GPR7 antagonist: GPR7 receptor antagonists, primary screen, cell-based, fluorescence, single concentration. 1.1% of 290,000 active. Neuropeptides B/W receptor type 1 (Homo sapiens), P48145. inhibition, % at 4.4 µM. GPR7-expressing cells, fluorescence antagonist assay. AID 1861, 2009; in the data active = inhibition above about 16%, passing the limit was not always enough;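 note: cells stimulated with the agonist NPW; 0% = agonist with vehicle and 100% = vehicle without agonist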
OX1R antag-2: OX1R (HCRTR1) antagonists, primary screen, fluorescence, CHO/OX1R cells, Fluo-8 calcium, orexin A; Fluo-8 calcium fluorescence; 0.43% of 330,000 active; Orexin/Hypocretin receptor type 1 (Homo sapiens), O43613; inhibition, % at 5 µM;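 active = inhibition above its plate's threshold, mean inhibition of all tested compounds on the plate plus 3 SD, cut at about 37% in these data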;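 note: 0% = orexin A challenge wells and 100% = SB-334867-A antagonist wells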
CHO parental Ca: ATP-evoked calcium signal inhibitors, parental CHO, primary screen, counter-screen for OX1R antagonist project, cell-based, fluorescence, Fluo-8 calcium dye; parental CHO-K1, ATP-induced calcium, Fluo-8 fluorescence; inhibition, % at 5.6 µM; 0.63% of 330,000 active; AID 463079, 2010;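 active = inhibition above that plate's mean sample inhibition plus 3 SD, cut at about 26% in these data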;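 note: 0% = ATP-challenged DMSO wells and 100% = DMSO wells without ATP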
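Assay system – parental CHO cells · Reagent – ATP stimulus · Detection – intracellular calcium via Fluo-8 no-wash fluorescent dye · Evaluation – percent inhibition of ATP-evoked calcium rise, normalized to controls · Controls – ATP wells versus no-ATP DMSO wells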
TAAR1 antag: human TAAR1 antagonists, primary screen, Fluo-8 calcium fluorescence, CHO RD-HGA16 cells; Trace amine-associated receptor 1 (Homo sapiens), Q96RJ0; antagonist; inhibition, % at 3 µM; 1.5% of 360,000 active;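 active = inhibition above a per-plate cutoff, the mean inhibition of test compounds on that plate plus 3 SD, cut at about 49% in these data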;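 note: 0% = DMSO plus EC80 beta-PEA response and 100% = DMSO alone without agonist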
Target sequence (Q96RJ0 whole entry, looked up): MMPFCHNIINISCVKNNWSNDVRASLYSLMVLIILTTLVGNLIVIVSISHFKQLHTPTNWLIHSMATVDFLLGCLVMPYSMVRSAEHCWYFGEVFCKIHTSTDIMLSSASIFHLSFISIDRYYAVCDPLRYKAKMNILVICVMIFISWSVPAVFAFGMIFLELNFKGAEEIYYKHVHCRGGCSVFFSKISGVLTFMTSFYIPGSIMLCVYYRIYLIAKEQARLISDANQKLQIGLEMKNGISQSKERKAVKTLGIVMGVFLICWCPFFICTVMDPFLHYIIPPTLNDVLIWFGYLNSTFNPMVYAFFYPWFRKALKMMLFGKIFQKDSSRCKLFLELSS
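Test system: RD-HGA16 CHO cells with stable hTAAR1 and Gα16 / Probe or stimulus: EC80 β-phenethylamine stimulus / Times: seeding 17-24 h prior, 75-min 37 °C, 30-min RT dye loading / Detection: Fluo-8 calcium-sensitive fluorescence / Read-out basis: % inhibition scaled between DMSO and EC80 PEA controls / Repeats: singlicate, one well per test compound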
TAAR1 agonist: human TAAR1 agonists, primary screen, Fluo-8 calcium fluorescence, CHO RD-HGA16 cells; activation, % at 3 µM; vehicle wells 0%, saturating PEA agonist 100%; AID 624467, 2012; 0.99% of 360,000 active;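 active = activation above the mean activation of all test compounds in the run plus 3 SD, cut at about 38% in these data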
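Assay system – CHO-derived RD-HGA16 cells with stable Gα16 and human TAAR1 · Compound dosing – one-point dosing at 3 µM (nominal) · Incubation – 17-24 h seeding, 75 min 37 °C dye, 30 min RT · Measured by – kinetic Fluo-8 calcium fluorescence · Control set – DMSO vehicle as 0%, PEA at EC100 as 100% · Repeats – single well for each compound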
An asterisk follows results filed as active; nt = not tested or not shown. A selection: hits, their analogues and other compounds. The true share with any hit is near 4.5%.

SMILES	OX1R antag-1	GPR7 antagonist	OX1R antag-2	CHO parental Ca	TAAR1 antag	TAAR1 agonist
CC(=O)Nc1ccc(S(=O)(=O)N(Cc2ccccc2)c2ccccc2)cc1	66.1*	-4.7	8.3	-9.8	5.5	2.5
O=C(N[C@@H](Cc1ccccc1)C(=O)OCc1ccccc1)c1nc[nH]c1C(=O)N1CCN(c2ccccc2)CC1	8.3	nt	19.0	27.1	52.1*	11.8
c1ccc(-c2nc3nonc3nc2-c2ccccc2)cc1	39.8*	-21.2	-29.2	-4.6	-1.6	-1.4
O=C(CCCOc1ccc(Br)cc1)Nc1ccc(S(=O)(=O)N2CCOCC2)cc1	14.3	nt	27.1	34.6*	42.8	16.4
O=C(COC(=O)CN1C(=O)NC2(CCCC2)C1=O)Nc1ccccc1C(F)(F)F	7.3	nt	-14.7	-3.3	-16.5	2.6
N#Cc1c(-c2ccc(Cl)cc2)ccn2nc(CCC(=O)O)nc12	56.1*	-19.6	-3.9	7.5	-0.1	9.0
CCOC(=O)N1CCN(C(=O)CSCC(=O)Nc2nc(-c3ccc(-c4ccccc4)cc3)cs2)CC1	47.9*	-5.8	52.8*	90.8*	70.2*	7.6
COc1ccc(-n2c(CSc3ccc(Cl)cc3)n[nH]c2=S)cc1	nt	nt	nt	nt	-12.7	1.8
COCCNC(=O)C(c1ccc(F)cc1)N(Cc1cccs1)C(=O)CCC(=O)Nc1ccccn1 (centres undefined)	76.3*	-6.8	16.7	-17.9	0.9	0.4
O=S(=O)(NCc1ccc(Cl)cc1)c1ccc(Br)cc1C1CC[C@@H](O)C1 (some centres undefined)	nt	nt	nt	nt	4.7	3.4
O=C(NCCc1ccc(F)cc1)C(=O)NCC1CCCN1S(=O)(=O)c1cccs1 (centres undefined)	68.7*	nt	16.2	-19.8	60.8*	32.8
CCc1c(-c2ccccc2)nc2sc3c(c2c1N)CCCC3	49.4*	-12.0	-7.8	0.6	8.2	1.2
C[C@]12CCC3c4ccc(OCC(=O)O)cc4CCC3C1CCC2=O (some centres undefined)	-0.6	21.6*	-1.8	-4.9	9.4	1.2
COc1ccc(OC)c(-n2c(SCC(=O)N3CCc4ccccc43)nc3c(c2=O)SCC3)c1	39.0*	-1.8	-17.9	-12.2	nt	nt
CCCNC(=O)C1CCC(CNS(=O)(=O)c2cccc3nsnc23)CC1 (centres undefined)	33.6	-17.0	7.6	0.3	-7.4	5.5
COc1ccc(NS(=O)(=O)c2ccc(C(=O)N3CCN(c4ccc(F)cc4)CC3)cc2)cc1	7.5	nt	33.8	27.3*	43.5	17.4
CC(C)CC(N)c1csc(Nc2cc(Oc3ccccc3)ncn2)n1 (centres undefined)	nt	nt	nt	nt	9.7	22.3
Cc1c(C(=O)OCC(=O)Nc2cccc(S(N)(=O)=O)c2)oc2c1ccc1ccccc12	48.3*	0.1	27.0	1.7	36.9	5.0
CC(C)CN(CC(C)C)C(=O)c1cc(S(=O)(=O)N2CCCCC2)c[nH]1	-1.6	-6.4	-3.3	-2.4	-7.4	2.3
Cc1ccccc1C(=O)N=c1ccn(-c2nc3ccccc3nc2NS(=O)(=O)c2ccccc2)cc1	0.2	-6.6	-12.2	-1.8	-10.5	0.5
C=CCNC(=O)c1oc2ccc(S(=O)(=O)N3CCC4(CC3)OCCO4)cc2c1C	7.1	-14.6	-19.2	-12.2	-11.1	10.8
CSc1nc2nc(C)c(CCC(=O)OCC(=O)Nc3ccc(F)cc3)c(C)n2n1	nt	nt	nt	nt	-7.8	-0.7
CC(C)CCC(=O)N1CCOC1=O	15.4	-3.0	-20.7	-8.9	-6.3	8.9
Nc1nc2n(n1)C(c1cccc(Cl)c1)CC(c1ccc(F)cc1)N2 (centres undefined)	11.7	18.6*	-9.3	-8.6	3.0	10.8
CC(C)(C)S(=O)(=O)N1Cc2cc(CO)ccc2[C@H]1CCO	nt	nt	nt	nt	-12.4	2.7
SMILES	OX1R antag-1	GPR7 antagonist	OX1R antag-2	CHO parental Ca	TAAR1 antag	TAAR1 agonist
O=C1NC[C@@H](CCCCN2C[C@H](Cc3ccc(O)cc3)N(CCC3CCCCC3)C(=O)C2=O)N(CCc2ccc(O)cc2)C1=O	nt	nt	nt	nt	24.7	2.1
Cc1ccc(-c2noc(CCCC(=O)NC3CCCCC3)n2)cc1	9.3	15.1	-7.0	39.6*	9.0	-1.1
COc1ccc([C@@H]2CC=C(C(=O)O)[C@H](c3ccc(C)cc3)N2S(=O)(=O)c2ccccc2C)cc1	49.7*	nt	2.4	-11.1	9.0	-1.1
Cc1oc2c(c1C(=O)N1CCC(C)CC1)C(=O)c1ccccc1C2=O	66.7*	-5.3	-31.4	-21.1	7.8	4.3
COc1ccc(/C=C2/SC(=S)N(CCCC(=O)Nc3ccc(O)cc3)C2=O)cc1OC	53.8*	-25.0	-11.3	-1.5	-26.2	-2.0
c1ccc(-c2nc(NCc3cccnc3)c3oc4ccccc4c3n2)cc1	68.0*	-7.4	22.1	-23.8	12.3	9.0
O=C(O)c1cc(Cl)n[nH]c1=O	nt	nt	nt	nt	-29.0	1.5
O=S1(=O)CCSC[C@@H](CNCc2ccco2)N1	nt	nt	nt	nt	-0.5	1.3
CCC(=O)N1CCC2(CC1)Oc1ccc(Cl)cc1C(=O)C21CC(c2ccccc2)=NO1 (centres undefined)	29.3	nt	-4.5	-6.1	53.9*	24.9
O=C(Nc1nc2ccccc2s1)C1CCCN1S(=O)(=O)c1ccc(Cl)cc1 (centres undefined)	54.5*	-12.1	0.4	-25.1	-14.3	4.4
C[C@H](O)[C@@H]1C(=O)N2CCc3c([nH]c4c(-c5ccccc5)cccc34)[C@@H]2C[C@@H]1N(C)CC1CCCCC1	nt	nt	nt	nt	35.8	-0.5
Cc1nc2cc[nH]n2c(=O)c1CCc1ccccc1	nt	nt	nt	nt	-17.4	3.1
COc1cccc(C(O)c2nc(-c3cccc(F)c3)cs2)c1 (centres undefined)	nt	nt	nt	nt	14.6	0.0
CCOC(=O)Cn1c(S(=O)(=O)Cc2ccc(F)cc2)nc(-c2ccccc2)c1-c1ccccc1	13.6	8.5	-12.3	-17.9	6.5	4.7
COc1ccccc1NC(=S)NCCc1ccccc1	14.2	4.0	-11.6	-17.4	-0.4	40.2*
O=C(C(=O)N1CCN(S(=O)(=O)c2ccccc2)CC1)c1cccc(C(F)(F)F)c1	nt	nt	nt	nt	-6.0	0.7
C#CCn1cc(/C=N/NC(=O)c2cc3ccccc3o2)c2ccccc21	72.2*	-5.1	-1.1	-5.8	14.7	2.6
CCOC(=O)c1c(C)oc2c1c(C(c1cccnc1)N1CCOCC1)c(O)c1ccccc12 (centres undefined)	72.7*	-2.1	7.5	2.9	-9.2	2.9
CC(=O)/C=C1\N(C)c2ccc(C)cc2C1(C)C	22.3	-6.8	6.3	38.1*	-1.0	-1.5
O=C(CN1CCc2ccccc2C1)Nc1ccc(F)cc1F	4.7	3.9	-8.1	-14.7	-30.8	-2.5
COCCN1C(=O)/C(=C/c2ccc(N3CCCC3)cc2)SC1=S	13.3	1.1	50.4*	41.6*	50.2*	51.6*
Cc1ccc(C)c(N2CCN(C(=O)COc3cc(=O)n(C)c4ccccc34)CC2)c1	10.3	-9.7	-19.6	-5.0	23.6	10.5
COCCCNC(=O)C[C@H]1C[C@@]2(C(=O)OC)C(=C[C@H](COCc3ccccc3)O[C@@H]2C)N(Cc2ccc3c(c2)OCO3)C1=O	nt	nt	nt	nt	-18.7	0.2

Screening data: PubChem, The Scripps Research Institute Molecular Screening Center
